Measured values: ChEMBL document CHEMBL3286320, “Design, Synthesis, and Optimization of Balanced Dual NK1/NK3 Receptor Antagonists” (ACS Med Chem Lett, 2014)

Key:
Neuromedin-K receptor = target: T1, Neuromedin-K receptor (Homo sapiens, UniProt P29371); assay: Displacement of [3H]-SR142801 from human NK3 receptor expressed in recombinant CHO cells; type: cell-based
T1 sequence (P29371 whole entry): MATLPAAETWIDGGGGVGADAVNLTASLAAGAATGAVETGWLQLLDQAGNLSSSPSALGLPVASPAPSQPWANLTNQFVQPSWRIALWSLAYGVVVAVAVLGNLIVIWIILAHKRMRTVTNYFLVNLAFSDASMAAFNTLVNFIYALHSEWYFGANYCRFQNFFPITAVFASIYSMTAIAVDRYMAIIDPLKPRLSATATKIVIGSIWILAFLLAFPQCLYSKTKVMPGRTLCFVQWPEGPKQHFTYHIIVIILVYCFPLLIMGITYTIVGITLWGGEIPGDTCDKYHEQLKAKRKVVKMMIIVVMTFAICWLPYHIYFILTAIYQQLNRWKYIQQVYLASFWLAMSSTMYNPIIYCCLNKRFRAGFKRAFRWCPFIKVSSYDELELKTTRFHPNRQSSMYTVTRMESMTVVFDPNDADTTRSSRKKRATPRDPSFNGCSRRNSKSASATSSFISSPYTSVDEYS
Outline: (§1)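 Radioligand binding on membranes: NK1 on membranes from U-373MG cells, which express the receptor endogenously; NK3 on membranes from CHO cells stably expressing the recombinant human receptor.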

Substance-P receptor = Substance-P receptor (Homo sapiens, UniProt P25103); assay: Displacement of [125I]-Bolton Hunter-substance P from human NK1 receptor expressed in human U373MG cells; type: cell-based, U-373MG ATCC; outline: as §1
Sequence of Substance-P receptor (P25103 whole entry): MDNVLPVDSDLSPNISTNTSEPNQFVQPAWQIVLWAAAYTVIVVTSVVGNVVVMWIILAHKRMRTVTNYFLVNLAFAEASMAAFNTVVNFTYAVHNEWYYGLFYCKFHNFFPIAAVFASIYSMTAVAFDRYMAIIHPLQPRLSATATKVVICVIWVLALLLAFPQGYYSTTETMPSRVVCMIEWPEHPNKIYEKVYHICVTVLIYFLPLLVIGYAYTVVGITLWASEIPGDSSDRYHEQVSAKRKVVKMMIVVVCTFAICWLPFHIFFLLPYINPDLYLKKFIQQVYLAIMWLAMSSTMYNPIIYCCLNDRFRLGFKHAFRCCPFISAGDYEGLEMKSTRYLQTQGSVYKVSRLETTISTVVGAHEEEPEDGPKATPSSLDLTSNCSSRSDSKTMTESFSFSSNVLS

Row | Compound | Ki (Neuromedin-K receptor) | Ki (Substance-P receptor)
1 | CN1C(=O)OC2(CCN(CCC[C@@H](C(=O)N(C)[C@@H](Cc3ccccc3)C(=O)NCCN)c3ccc(Cl)c(Cl)c3)CC2)c2cc(F)ccc21 | 3980 nM | 50.1 nM
2 | CN1C(=O)OC2(CCN(CCC[C@@](C)(C(=O)N[C@H](C(=O)NCCN)c3ccccc3)c3ccc(Cl)c(Cl)c3)CC2)c2cc(F)ccc21 | 794 nM | 316 nM
3 | CN1C(=O)OC2(CCN(CCC[C@H](C(=O)N(C)[C@@H](Cc3ccccc3)C(=O)NCCN)c3ccc(Cl)c(Cl)c3)CC2)c2cc(F)ccc21 | 6310 nM | 398 nM
4 | CN(C)CCNC(=O)[C@@H](Cc1ccccc1)NC(=O)[C@](C)(CCN1CCC2(CC1)OC(=O)N(C)c1ccc(F)cc12)c1ccc(Cl)c(Cl)c1 | 31.6 nM | 39.8 nM
5 | CN1C(=O)OC2(CCN(CCC[C@@](C)(C(=O)N[C@H](Cc3ccccc3)C(=O)NCCO)c3ccc(Cl)c(Cl)c3)CC2)c2cc(F)ccc21 | 126 nM | 15.8 nM
6 | CN1C(=O)OC2(CCN(CC[C@@](C)(C(=O)N(C)[C@H](Cc3ccccc3)C(=O)NCCCN)c3ccc(Cl)c(Cl)c3)CC2)c2cc(F)ccc21 | 25.1 nM | 3.98 nM
7 | CN1C(=O)OC2(CCN(CC[C@@H](C(=O)N(C)[C@H](C(=O)NCCN)c3ccccc3)c3ccc(Cl)c(Cl)c3)CC2)c2cc(F)ccc21 (racemic) | 2510 nM | 631 nM
8 | CN(C)CCNC(=O)[C@@H](Cc1ccccc1)NC(=O)[C@](C)(CCCN1CCC2(CC1)OC(=O)N(C)c1ccc(F)cc12)c1ccc(Cl)c(Cl)c1 | 1000 nM | 20 nM
9 | CN1C(=O)OC2(CCN(CC[C@H](C(=O)N(C)[C@@H](Cc3ccccc3)C(=O)NCCN)c3ccc(Cl)c(Cl)c3)CC2)c2cc(F)ccc21 | 1260 nM | 200 nM

Now from value to molecule:

Row | Ki (Neuromedin-K receptor) | Ki (Substance-P receptor) | Compound
10 | 2.51 nM | 31.6 nM | CN1C(=O)OC2(CCN(CC[C@@](C)(C(=O)N[C@H](Cc3ccccc3)C(=O)NCCO)c3ccc(Cl)c(Cl)c3)CC2)c2cc(F)ccc21
11 | 1580 nM | 63.1 nM | CN1C(=O)OC2(CCN(CCC[C@@](C)(C(=O)N[C@H](Cc3ccccc3)C(=O)NCCN)c3ccc(Cl)c(Cl)c3)CC2)c2cc(F)ccc21
12 | 39.8 nM | 251 nM | CN1C(=O)OC2(CCN(CC[C@@](C)(C(=O)N[C@H](C(=O)NCCN)c3ccccc3)c3ccc(Cl)c(Cl)c3)CC2)c2cc(F)ccc21
13 | 20 nM | 15.8 nM | CNCCNC(=O)[C@@H](Cc1ccccc1)NC(=O)[C@](C)(CCN1CCC2(CC1)OC(=O)N(C)c1ccc(F)cc12)c1ccc(Cl)c(Cl)c1
14 | 10000 nM | 398 nM | CN1C(=O)OC2(CCN(CC[C@](C)(C(=O)N[C@@H](Cc3ccccc3)C(=O)NCCN)c3ccc(Cl)c(Cl)c3)CC2)c2cc(F)ccc21
15 | 7.94 nM | 2.51 nM | CN1C(=O)OC2(CCN(CC[C@@](C)(C(=O)N(C)[C@H](Cc3ccccc3)C(=O)NCCN)c3ccc(Cl)c(Cl)c3)CC2)c2cc(F)ccc21
16 | 50.1 nM | 20 nM | CN1C(=O)OC2(CCN(CC[C@@](C)(C(=O)N[C@H](Cc3ccccc3)C(=O)NCCN)c3ccc(Cl)c(Cl)c3)CC2)c2cc(F)ccc21
17 | 1580 nM | 126 nM | CN1C(=O)OC2(CCN(CC[C@@H](C(=O)N(C)[C@@H](Cc3ccccc3)C(=O)NCCN)c3ccc(Cl)c(Cl)c3)CC2)c2cc(F)ccc21 (mixture of isomers)
18 | 2000 nM | 631 nM | CN1C(=O)OC2(CCN(CC[C@](C)(C(=O)N[C@H](Cc3ccccc3)C(=O)NCCN)c3ccc(Cl)c(Cl)c3)CC2)c2cc(F)ccc21
19 | 63.1 nM | 126 nM | CN1C(=O)OC2(CCN(CC[C@@](C)(C(=O)N[C@@H](Cc3ccccc3)C(=O)NCCN)c3ccc(Cl)c(Cl)c3)CC2)c2cc(F)ccc21
